Reference: ChEMBL document CHEMBL5380801, “Development of Substituted Phenyl Dihydrouracil as the Novel Achiral Cereblon Ligands for Targeted Protein Degradation” (J Med Chem, 2023)
The source made the active and inactive calls. The rule behind the calls is not given here.

Tests used:
[1] = target: Protein cereblon/Bromodomain-containing protein 4 (Homo sapiens) (UniProt O60885+Q96SW2); experiment: Protac activity at CRBN/BRD4 in human MV4-11 cells assessed as degradation of BRD4 at 0.01 to 1 uM incubated for 24 hrs; assay type: cell-based; conditions: dose 0.01-1 µM
MV4-11 [2] = experiment: Induction of apoptosis in human MV4-11 cells assessed as caspase 3 cleavage at 0.01 to 10 nM; assay type: functional, cell-based; conditions: MV4-11, dose upper 10.0 µM, in the assay text read “0.01 to 10 uM” for “0.01 to 10 nM”
Outline: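 MV4;11 cells treated with the indicated concentrations for 24 h, or for the indicated times. […] Blocked in 5% BSA/TBST; anti-caspase 3 and anti-β-actin overnight in the cold, HRP secondary 1 h at room temperature; ECL detection of full-length and cleaved caspase 3.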

MV4-11 [3] = experiment: Antiproliferative activity at human MV4-11 cells assessed as reduction in cell viability measured after 72 hrs by Alamar blue dye based analysis; assay type: functional; conditions: MV4-11, 72 h
Outline: (§1)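 MV4;11 cells (RPMI1640, 10% FBS, 1% Pen/Strep, 37 °C, 5% CO2, used within 20 passages) seeded at 5000–10000 cells/well, then given DMSO or compound at the indicated doses for 72 h. AlamarBlue then added; fluorescence read at ex 530–560 nm, em 590 nm. Signal normalized to DMSO-treated cells; IC50 calculated.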

MV4-11 [4] = experiment: Induction of cell cycle arrest in human MV4-11 cells assessed as accumulation of cells at G1 phase at 0.01 to 10 uM incubated for 48 hrs by PI staining based flow cytometry analysis; assay type: functional; conditions: dose 0.01-10 µM
Outline: (§2)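 Cell-cycle distribution determined by flow cytometry (Attune) in MV4;11 cells seeded in 6-well plates and treated with the indicated concentrations for 48 h.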

MV4-11 [5] = experiment: Induction of cell cycle arrest in human MV4-11 cells assessed as decrease in accumulation of cells at S phase at 0.01 to 10 uM incubated for 48 hrs by PI staining based flow cytometry analysis; assay type: functional; conditions: dose 0.01-10 µM; outline: as §2
MV4-11 [6] = experiment: Induction of apoptosis in human MV4-11 cells assessed as viable cells at 10 uM measured after 48 hrs by Annexin V-FITC staining based flow cytometry (reference value: 98.7%); assay type: functional; conditions: read-out: Activity
MV4-11 [7] = experiment: Induction of apoptosis in human MV4-11 cells assessed as viable cells at 1 uM measured after 48 hrs by Annexin V-FITC staining based flow cytometry (reference value: 98.7%); assay type: functional; conditions: read-out: Activity
MV4-11 [8] = experiment: Induction of apoptosis in human MV4-11 cells assessed as viable cells at 0.1 uM measured after 48 hrs by Annexin V-FITC staining based flow cytometry (reference value: 98.7%); assay type: functional; conditions: read-out: Activity
MV4-11 [9] = experiment: Induction of apoptosis in human MV4-11 cells assessed as viable cells at 0.01 uM measured after 48 hrs by Annexin V-FITC staining based flow cytometry (reference value: 98.7%); assay type: functional; conditions: read-out: Activity
MV4-11 [10] = experiment: Induction of apoptosis in human MV4-11 cells assessed as early apoptotic cells at 10 uM measured after 48 hrs by Annexin V-FITC staining based flow cytometry (reference value: 0%); assay type: functional
MV4-11 [11] = experiment: Induction of apoptosis in human MV4-11 cells assessed as early apoptotic cells at 1 uM measured after 48 hrs by Annexin V-FITC staining based flow cytometry (reference value: 0%); assay type: functional
MV4-11 [12] = experiment: Induction of apoptosis in human MV4-11 cells assessed as early apoptotic cells at 0.1 uM measured after 48 hrs by Annexin V-FITC staining based flow cytometry (reference value: 0%); assay type: functional
MV4-11 [13] = experiment: Induction of apoptosis in human MV4-11 cells assessed as early apoptotic cells at 0.01 uM measured after 48 hrs by Annexin V-FITC staining based flow cytometry (reference value: 0%); assay type: functional
MV4-11 [14] = experiment: Induction of apoptosis in human MV4-11 cells assessed as late apoptotic cells at 10 uM measured after 48 hrs by Annexin V-FITC staining based flow cytometry (reference value: 0.42%); assay type: functional
MV4-11 [15] = experiment: Induction of apoptosis in human MV4-11 cells assessed as late apoptotic cells at 1 uM measured after 48 hrs by Annexin V-FITC staining based flow cytometry (reference value: 0.42%); assay type: functional
MV4-11 [16] = experiment: Induction of apoptosis in human MV4-11 cells assessed as late apoptotic cells at 0.1 uM measured after 48 hrs by Annexin V-FITC staining based flow cytometry (reference value: 0.42%); assay type: functional
MV4-11 [17] = experiment: Induction of apoptosis in human MV4-11 cells assessed as late apoptotic cells at 0.01 uM measured after 48 hrs by Annexin V-FITC staining based flow cytometry (reference value: 0.42%); assay type: functional
MV4-11 [18] = experiment: Induction of apoptosis in human MV4-11 cells assessed as necrotic cells at 10 uM measured after 48 hrs by Annexin V-FITC staining based flow cytometry (reference value: 0.86%); assay type: functional
MV4-11 [19] = experiment: Induction of apoptosis in human MV4-11 cells assessed as necrotic cells at 1 uM measured after 48 hrs by Annexin V-FITC staining based flow cytometry (reference value: 0.86%); assay type: functional
MV4-11 [20] = experiment: Induction of apoptosis in human MV4-11 cells assessed as necrotic cells at 0.1 uM measured after 48 hrs by Annexin V-FITC staining based flow cytometry (reference value: 0.86%); assay type: functional
MV4-11 [21] = experiment: Induction of apoptosis in human MV4-11 cells assessed as necrotic cells at 0.01 uM measured after 48 hrs by Annexin V-FITC staining based flow cytometry (reference value: 0.86%); assay type: functional
[22] = target: Protein cereblon/DNA damage-binding protein 1 (Homo sapiens, UniProt Q96SW2); experiment: Binding affinity to recombinant human CRBN/DDB1 assessed as dissociation constant incubated for 20 mins by fluorescence polarization assay; assay type: protein assay
[23] = target: Cereblon/Ikaros (Homo sapiens) (UniProt Q96SW2+Q13422); experiment: Protac activity at CRBN/IKZF1 in human MV4-11 cells assessed as induction of IKZF1 degradation at 1 to 10 uM measured after 24 hrs by Western blot analysis; assay type: cell-based; conditions: dose 1-10 µM
[24] = target: Protein cereblon/Zinc finger protein Aiolos (Homo sapiens) (UniProt Q96SW2+Q9UKT9); experiment: Protac activity at CRBN/IKZF3 in human MV4-11 cells assessed as induction of IKZF3 degradation at 1 to 10 uM measured after 24 hrs by Western blot analysis; assay type: cell-based; conditions: dose 1-10 µM
[25] = target: Protein cereblon/Eukaryotic peptide chain release factor GTP-binding subunit ERF3A (Homo sapiens) (UniProt Q96SW2+P15170); experiment: Protac activity at CRBN/GSPT1 in human MV4-11 cells assessed as induction of GSPT1 degradation at 1 to 10 uM measured after 24 hrs by Western blot analysis; assay type: cell-based; conditions: dose 1-10 µM
[26] = Stability in human liver microsomes assessed as parent compound remaining measured after 0.5 hrs in presence of NADPH by LC-MS/MS analysis; assay type: ADME, Microsome; conditions: read-out: Stability
Outline: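 Human liver microsome incubation; percent parent remaining reported after 0.5 h.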

[27] = Stability in human plasma assessed as parent compound remaining measured after 4 hrs in presence of NADPH by LC-MS/MS analysis; assay type: ADME, cell-free; conditions: read-out: Stability
Outline: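 Human plasma incubation; percent parent remaining reported after 4.0 h.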

[28] = Stability of the compound in HCl solution at pH 1.0 assessed as parent compound remaining at 100 uM measured after 24 hrs by HPLC analysis; assay type: physicochemical; conditions: read-out: Stability
Outline: (§3)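 Incubated in buffer at the stated pH at 37 °C; percent parent remaining after 24 h. Ring-opening hydrolysis of the glutarimide or dihydrouracil monitored.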

[29] = Stability of the compound in potassium phosphate buffer at pH 7.4 assessed as parent compound remaining at 100 uM measured after 24 hrs by HPLC analysis; assay type: physicochemical; conditions: read-out: Stability; outline: as §3
[30] = Stability of the compound in bicine buffer at pH 8.8 assessed as parent compound remaining at 100 uM measured after 24 hrs by HPLC analysis; assay type: physicochemical; conditions: read-out: Stability; outline: as §3
[31] = Stability of the compound in bicine buffer at pH 8.8 assessed as parent compound remaining at 100 uM measured after 2 hrs by HPLC analysis; assay type: physicochemical; conditions: read-out: Stability
Outline: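 Incubated in pH 8.8 buffer; percent parent remaining reported after 2 h.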

MV4-11 [32] = experiment: Antiproliferative activity at human MV4-11 cells assessed as reduction in cell viability at upto 100 uM measured after 72 hrs by Alamar blue dye based analysis; assay type: functional; outline: as §1

Chain of Protein cereblon/DNA damage-binding protein 1 (Q96SW2 whole entry): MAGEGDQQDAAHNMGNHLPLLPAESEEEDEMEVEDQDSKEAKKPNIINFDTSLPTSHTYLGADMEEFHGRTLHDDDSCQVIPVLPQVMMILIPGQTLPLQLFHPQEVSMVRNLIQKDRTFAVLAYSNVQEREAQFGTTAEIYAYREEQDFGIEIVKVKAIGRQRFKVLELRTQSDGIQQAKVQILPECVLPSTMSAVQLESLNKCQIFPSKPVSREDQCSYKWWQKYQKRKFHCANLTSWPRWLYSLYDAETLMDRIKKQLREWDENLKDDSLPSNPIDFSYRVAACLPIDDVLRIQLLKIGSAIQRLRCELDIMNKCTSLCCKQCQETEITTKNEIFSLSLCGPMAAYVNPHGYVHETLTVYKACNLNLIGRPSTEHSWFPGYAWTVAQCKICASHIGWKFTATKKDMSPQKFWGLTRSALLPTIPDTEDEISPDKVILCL
Chain of Protein cereblon/DNA damage-binding protein 1 (Q16531 whole entry, further chain): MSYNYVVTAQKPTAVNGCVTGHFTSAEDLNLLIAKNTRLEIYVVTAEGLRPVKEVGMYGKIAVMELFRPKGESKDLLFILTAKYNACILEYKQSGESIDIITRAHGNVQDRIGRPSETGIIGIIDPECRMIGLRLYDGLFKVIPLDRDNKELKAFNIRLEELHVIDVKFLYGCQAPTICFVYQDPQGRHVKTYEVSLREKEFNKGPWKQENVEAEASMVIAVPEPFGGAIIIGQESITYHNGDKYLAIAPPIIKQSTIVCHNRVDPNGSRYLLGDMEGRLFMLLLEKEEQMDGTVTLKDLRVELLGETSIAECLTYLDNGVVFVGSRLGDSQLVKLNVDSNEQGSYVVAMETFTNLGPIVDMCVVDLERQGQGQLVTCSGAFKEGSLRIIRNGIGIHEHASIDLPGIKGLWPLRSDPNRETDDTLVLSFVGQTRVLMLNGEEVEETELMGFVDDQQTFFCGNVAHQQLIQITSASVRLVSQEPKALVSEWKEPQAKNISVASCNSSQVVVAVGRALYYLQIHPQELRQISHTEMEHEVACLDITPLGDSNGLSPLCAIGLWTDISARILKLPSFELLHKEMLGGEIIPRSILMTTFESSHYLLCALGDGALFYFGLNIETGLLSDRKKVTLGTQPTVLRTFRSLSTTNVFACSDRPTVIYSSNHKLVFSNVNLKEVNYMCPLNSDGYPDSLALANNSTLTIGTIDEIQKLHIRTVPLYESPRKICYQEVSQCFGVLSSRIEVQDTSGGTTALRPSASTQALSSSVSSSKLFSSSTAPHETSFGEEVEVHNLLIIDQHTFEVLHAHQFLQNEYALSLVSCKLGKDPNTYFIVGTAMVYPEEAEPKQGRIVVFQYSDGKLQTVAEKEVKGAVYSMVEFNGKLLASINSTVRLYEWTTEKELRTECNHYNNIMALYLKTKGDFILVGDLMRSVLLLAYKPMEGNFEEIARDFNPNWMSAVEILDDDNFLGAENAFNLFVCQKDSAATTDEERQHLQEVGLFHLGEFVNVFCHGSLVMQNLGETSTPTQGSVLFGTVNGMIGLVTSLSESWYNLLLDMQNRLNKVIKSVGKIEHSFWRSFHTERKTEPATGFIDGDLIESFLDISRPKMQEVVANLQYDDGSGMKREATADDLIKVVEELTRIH
Chain of Protein cereblon/Zinc finger protein Aiolos (Homo sapiens) (Q96SW2 whole entry, looked up): as the sequence (Q96SW2 whole entry) above
Chain of Protein cereblon/Zinc finger protein Aiolos (Homo sapiens) (Q9UKT9 whole entry, looked up): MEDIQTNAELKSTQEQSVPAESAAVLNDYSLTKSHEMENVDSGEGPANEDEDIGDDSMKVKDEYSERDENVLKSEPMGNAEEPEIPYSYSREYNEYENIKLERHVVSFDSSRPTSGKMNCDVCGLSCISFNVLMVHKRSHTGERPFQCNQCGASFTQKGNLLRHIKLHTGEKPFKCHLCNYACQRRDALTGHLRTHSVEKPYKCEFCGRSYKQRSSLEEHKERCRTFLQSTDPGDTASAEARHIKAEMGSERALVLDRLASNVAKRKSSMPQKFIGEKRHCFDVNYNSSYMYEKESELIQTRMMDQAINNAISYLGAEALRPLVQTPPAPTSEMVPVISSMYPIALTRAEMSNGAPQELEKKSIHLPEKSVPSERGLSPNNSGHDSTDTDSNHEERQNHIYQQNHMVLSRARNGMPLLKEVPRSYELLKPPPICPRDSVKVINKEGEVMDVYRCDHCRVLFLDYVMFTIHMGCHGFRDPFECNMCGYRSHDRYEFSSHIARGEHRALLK
Chain of Protein cereblon/Eukaryotic peptide chain release factor GTP-binding subunit ERF3A (Homo sapiens) (P15170 whole entry, looked up): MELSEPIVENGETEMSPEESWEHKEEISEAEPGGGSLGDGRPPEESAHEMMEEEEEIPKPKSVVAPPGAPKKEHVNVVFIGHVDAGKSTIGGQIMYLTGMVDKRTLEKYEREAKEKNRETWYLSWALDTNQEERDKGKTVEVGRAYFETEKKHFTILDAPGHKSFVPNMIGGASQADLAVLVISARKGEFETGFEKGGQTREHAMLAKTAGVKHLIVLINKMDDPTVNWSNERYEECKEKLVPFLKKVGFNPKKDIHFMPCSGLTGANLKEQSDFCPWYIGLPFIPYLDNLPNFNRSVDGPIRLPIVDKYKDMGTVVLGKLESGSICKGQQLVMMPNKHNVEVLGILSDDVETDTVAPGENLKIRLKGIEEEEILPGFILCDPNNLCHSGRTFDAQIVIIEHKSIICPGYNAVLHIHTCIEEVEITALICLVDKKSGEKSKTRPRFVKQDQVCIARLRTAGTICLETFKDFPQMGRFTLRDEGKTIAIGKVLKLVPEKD
Chain of Protein cereblon/Eukaryotic peptide chain release factor GTP-binding subunit ERF3A (Homo sapiens) (Q96SW2 whole entry, looked up): as the sequence (Q96SW2 whole entry) above
Chain of Protein cereblon/Bromodomain-containing protein 4 (Homo sapiens) (Q96SW2 whole entry, looked up, other chains not shown): as the sequence (Q96SW2 whole entry) above

Row | Structure (SMILES) | Activity [23] | Activity [24] | Activity [25] | remaining at 0.5 h [26] [%] | remaining at 4 h [27] [%] | remaining at 24 h, 100 µM [28] [%] | remaining at 24 h, 100 µM [29] [%] | remaining at 24 h, 100 µM [30] [%] | Kd [22] [nM] | also measured
1 | Cc1sc2c(c1C)C(c1ccc(Cl)cc1)=N[C@@H](CC(=O)NC1CCN(C(=O)COc3cccc(N4CCC(=O)N(C)C4=O)c3C)CC1)c1nnc(C)n1-2 | – | – | – | – | – | – | – | – | – | Activity [1]: inactive
2 | Cc1sc2c(c1C)C(c1ccc(Cl)cc1)=N[C@@H](CC(=O)NC1CCN(C(=O)COc3cccc(N4CCC(=O)NC4=O)c3C)CC1)c1nnc(C)n1-2 | – | – | – | – | – | – | – | – | – | Activity (MV4-11 [2]): Active; IC50 (MV4-11 [3]): 1.1 nM; Activity (MV4-11 [4]): Active; Activity (MV4-11 [5]): Active; viability at 10 µM (MV4-11 [6]): 3.88%; viability at 1 µM (MV4-11 [7]): 7.3%; viability at 0.1 µM (MV4-11 [8]): 17.1%; viability at 0.01 µM (MV4-11 [9]): 77.2%; Activity (MV4-11 [10]): 5.77%; Activity (MV4-11 [11]): 0.49%; Activity (MV4-11 [12]): 1.13%; Activity (MV4-11 [13]): 0.32%; Activity (MV4-11 [14]): 88.7%; Activity (MV4-11 [15]): 43.6%; Activity (MV4-11 [16]): 42.3%; Activity (MV4-11 [17]): 13.4%; Activity (MV4-11 [18]): 16.9%; Activity (MV4-11 [19]): 48.7%; Activity (MV4-11 [20]): 39.4%; Activity (MV4-11 [21]): 9.13%
3 | Cc1ccccc1N1CCC(=O)NC1=O | – | – | – | – | – | – | – | – | 1240 | –
4 | CC(C)(C)OC(=O)NCC#Cc1cccc(N2CCC(=O)NC2=O)c1 | – | – | – | – | – | – | – | – | 530 | –
5 | Cc1c(C#CCNC(=O)OC(C)(C)C)cccc1N1CCC(=O)NC1=O | inactive | inactive | inactive | 87 | 97 | > 99 | > 99 | 93 | – | –
6 | Cc1c(OCC(=O)OC(C)(C)C)cccc1N1CCC(=O)NC1=O | – | – | – | – | – | – | – | – | 1200 | –

More lines, main results first:

Row | Activity [23] | Activity [24] | Activity [25] | remaining at 0.5 h [26] [%] | remaining at 4 h [27] [%] | remaining at 24 h, 100 µM [28] [%] | remaining at 24 h, 100 µM [29] [%] | remaining at 24 h, 100 µM [30] [%] | Structure (SMILES) | Kd [22] [nM] | also measured
7 | inactive | inactive | inactive | 100 | 88 | > 99 | > 99 | 95 | CCNC(=O)COc1cccc(N2CCC(=O)NC2=O)c1C | 2140 | –
8 | – | – | – | 89 | 62 | > 99 | 39 | – | Nc1cccc2c1CN(C1CCC(=O)NC1=O)C2=O (stereo not given) [LENALIDOMIDE] | – | remaining at 2 h, 100 µM [31]: 20%
9 | inactive | inactive | inactive | 90 | 102 | > 99 | > 99 | 90 | CC(=O)NCCC#Cc1cccc(N2CCC(=O)NC2=O)c1C | 630 | –
10 | inactive | inactive | inactive | 85 | 81 | > 99 | > 99 | 95 | Cc1c(OCC(=O)N2CCCCC2)cccc1N1CCC(=O)NC1=O | 1100 | Activity (MV4-11 [32]): inactive
